Laboratory results published in ChEMBL document CHEMBL5724801, “EUbOPEN Chemogenomics Library - Multiplex” (2024).
Several values for one entry are separate records, joined by “and”; a condition that tells them apart may be missing. Identical values can stand only once.

What was measured:
Format in all cases: toxicity, cell-based
Fibroblast = assay: Multiplex assay against human fibroblast
Procedure, shortened: (§1)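 At seeding, live cells were stained with Hoechst33342, BioTracker Green Microtubule Cytoskeleton Dye, MitoTracker Red and Annexin V Alexa Fluor 680. After compound addition they were imaged on a CQ1 microscope at 37°C and 5% CO2, and CellPathfinder machine-learning gating sorted them into Hoechst high-intensity objects or normal cells, with normal cells further split into healthy, pyknosed or fragmented nuclei and pyknosed cells into mitotic or apoptotic. Tubulin, mitochondrial-mass and membrane-permeability phenotypes are given as per cents of cells with healthy nuclei.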

HEK-293T = assay: Multiplex assay against HEK293T; conditions: human; procedure, shortened: as §1
U2OS = assay: Multiplex assay against U2OS; conditions: human; procedure, shortened: as §1
[1] = 12 h, 1 µM, compound concentration 1 uM
[2] = 12 h, 10 µM, compound concentration 10 uM
[3] = 24 h, 1 µM, compound concentration 1 uM
[4] = 24 h, 10 µM, compound concentration 10 uM
[5] = 48 h, 1 µM, compound concentration 1 uM
[6] = 48 h, 10 µM, compound concentration 10 uM

## CC(C)Oc1ccc(F)c(-c2cnc(N)c(C(=O)Nc3cnccc3N3CCC[C@@H](C(=O)O)C3)n2)c1
Fibroblast; [1]
  Population Apoptotic (%): 23.53% and 20.59%
  Population Fragmented Nuclei (%): 23.08% and 16.74%
  Population Healthy Nuclei (%): 53.85% and 68.67%
  Population Hoechst High Intensity Objects (%): 0%
  Population Membrane Permeable-Phenotype (%): 1.68% and 3.12%
  Population Mitochondria Different-Phenotype (%): 7.56% and 5.62%
  Population Mitotic Cells (%): 76.47% and 79.41%
  Population Normal (%): 100%
  Population Pyknosed Nuclei (%): 23.08% and 14.59%
  Population Tubulin-Different-Phenotype (%): 15.97% and 18.12%
  Total Cell Count: 221 and 233
Fibroblast; [2]
  Population Apoptotic (%): 16.67% and 33.33%
  Population Fragmented Nuclei (%): 29.81% and 29.75%
  Population Healthy Nuclei (%): 60.87% and 65.82%
  Population Hoechst High Intensity Objects (%): 0%
  Population Membrane Permeable-Phenotype (%): 16.33% and 15.38%
  Population Mitochondria Different-Phenotype (%): 5.61% and 3.53%
  Population Mitotic Cells (%): 83.33% and 66.67%
  Population Normal (%): 100%
  Population Pyknosed Nuclei (%): 9.32% and 4.43%
  Population Tubulin-Different-Phenotype (%): 45.92% and 79.17%
  Total Cell Count: 322 and 474
Fibroblast; [3]
  Population Fragmented Nuclei (%): 24.16% and 21.57%
  Population Healthy Nuclei (%): 52.79% and 67.45%
  Population Hoechst High Intensity Objects (%): 0%
  Population Membrane Permeable-Phenotype (%): 4.23% and 3.49%
  Population Mitochondria Different-Phenotype (%): 2.11% and 4.65%
  Population Mitotic Cells (%): 93.55% and 71.43%
  Population Normal (%): 100%
  Population Pyknosed Nuclei (%): 23.05% and 10.98%
  Population Tubulin-Different-Phenotype (%): 14.79% and 23.26%
  Total Cell Count: 269 and 255
Fibroblast; [4]
  Population Apoptotic (%): 11.11% and 17.65%
  Population Fragmented Nuclei (%): 39.53% and 37.88%
  Population Healthy Nuclei (%): 53.49% and 59.43%
  Population Hoechst High Intensity Objects (%): 0%
  Population Membrane Permeable-Phenotype (%): 13.04% and 18.13%
  Population Mitochondria Different-Phenotype (%): 11.11% and 4.27%
  Population Mitotic Cells (%): 88.89% and 82.35%
  Population Normal (%): 100%
  Population Pyknosed Nuclei (%): 6.98% and 2.69%
  Population Tubulin-Different-Phenotype (%): 58.94% and 76%
  Total Cell Count: 387 and 631
Fibroblast; [5]
  Population Apoptotic (%): 11.96% and 8.33%
  Population Fragmented Nuclei (%): 17.32% and 18.8%
  Population Healthy Nuclei (%): 61.43% and 70.94%
  Population Hoechst High Intensity Objects (%): 0%
  Population Membrane Permeable-Phenotype (%): 1.88% and 3.61%
  Population Mitochondria Different-Phenotype (%): 6.39% and 2.41%
  Population Mitotic Cells (%): 88.04% and 91.67%
  Population Normal (%): 100%
  Population Pyknosed Nuclei (%): 21.25% and 10.26%
  Population Tubulin-Different-Phenotype (%): 24.06% and 42.97%
  Total Cell Count: 433 and 351
Fibroblast; [6]
  Population Apoptotic (%): 25% and 75%
  Population Fragmented Nuclei (%): 43.91% and 38.05%
  Population Healthy Nuclei (%): 54.09% and 60.35%
  Population Hoechst High Intensity Objects (%): 0%
  Population Membrane Permeable-Phenotype (%): 15.74% and 24.56%
  Population Mitochondria Different-Phenotype (%): 9.88% and 3.1%
  Population Mitotic Cells (%): 75% and 25%
  Population Normal (%): 100%
  Population Pyknosed Nuclei (%): 2% and 1.6%
  Population Tubulin-Different-Phenotype (%): 61.73% and 91.37%
  Total Cell Count: 599 and 749
HEK-293T; [1]
  Population Apoptotic (%): 7.53% and 11.02%
  Population Fragmented Nuclei (%): 1.12% and 6.54%
  Population Hoechst High Intensity Objects (%): 0.28% and 0%
  Population Membrane Permeable-Phenotype (%): 0% and 4%
  Population Mitochondria Different-Phenotype (%): 34.13% and 12%
  Population Mitotic Cells (%): 92.47% and 88.98%
  Population Normal (%): 99.72% and 100%
  Population Pyknosed Nuclei (%): 40.78% and 77.12%
  Total Cell Count: 359 and 153
HEK-293T; [2]
  Population Apoptotic (%): 24.14% and 33.33%
  Population Fragmented Nuclei (%): 7.04% and 7.45%
  Population Hoechst High Intensity Objects (%): 1.97% and 0%
  Population Membrane Permeable-Phenotype (%): 4.08% and 0%
  Population Mitochondria Different-Phenotype (%): 31.63% and 17.39%
  Population Mitotic Cells (%): 75.86% and 66.67%
  Population Normal (%): 98.03% and 100%
  Population Pyknosed Nuclei (%): 43.72% and 78.26%
  Population Tubulin-Different-Phenotype (%): 70.41% and 47.83%
  Total Cell Count: 203 and 161
HEK-293T; [3]
  Population Apoptotic (%): 17% and 27.27%
  Population Fragmented Nuclei (%): 0.79% and 9.15%
  Population Hoechst High Intensity Objects (%): 0%
  Population Membrane Permeable-Phenotype (%): 1.73% and 0%
  Population Mitochondria Different-Phenotype (%): 12.59% and 10%
  Population Mitotic Cells (%): 83% and 72.73%
  Population Normal (%): 100%
  Population Tubulin-Different-Phenotype (%): 24.69% and 10%
HEK-293T; [4]
  Population Apoptotic (%): 20.45% and 46.61%
  Population Fragmented Nuclei (%): 3.49% and 7.1%
  Population Healthy Nuclei (%): 62.4% and 28.42%
  Population Hoechst High Intensity Objects (%): 0.77% and 0%
  Population Membrane Permeable-Phenotype (%): 1.86% and 0%
  Population Mitochondria Different-Phenotype (%): 33.54% and 11.54%
  Population Mitotic Cells (%): 79.55% and 53.39%
  Population Normal (%): 99.23% and 100%
  Population Pyknosed Nuclei (%): 34.11% and 64.48%
  Total Cell Count: 260 and 183
HEK-293T; [5]
  Population Apoptotic (%): 8.84% and 23.26%
  Population Fragmented Nuclei (%): 3.08% and 2.66%
  Population Healthy Nuclei (%): 77.03% and 51.6%
  Population Hoechst High Intensity Objects (%): 0.22% and 0%
  Population Membrane Permeable-Phenotype (%): 3.42% and 2.06%
  Population Mitochondria Different-Phenotype (%): 29.39% and 26.8%
  Population Mitotic Cells (%): 91.16% and 76.74%
  Population Normal (%): 99.78% and 100%
  Population Pyknosed Nuclei (%): 19.89% and 45.74%
HEK-293T; [6]
  Population Apoptotic (%): 31.37% and 50.7%
  Population Fragmented Nuclei (%): 10.59% and 8.51%
  Population Healthy Nuclei (%): 74.41% and 53.72%
  Population Hoechst High Intensity Objects (%): 0.29% and 0.53%
  Population Membrane Permeable-Phenotype (%): 7.11% and 0.99%
  Population Mitochondria Different-Phenotype (%): 69.96% and 27.72%
  Population Mitotic Cells (%): 68.63% and 49.3%
  Population Normal (%): 99.71% and 99.47%
  Population Pyknosed Nuclei (%): 15% and 37.77%
  Population Tubulin-Different-Phenotype (%): 27.67% and 73.27%
  Total Cell Count: 341 and 189
U2OS; [1]
  Population Apoptotic (%): 45.71% and 37.5%
  Population Fragmented Nuclei (%): 1.25% and 5.73%
  Population Healthy Nuclei (%): 90.02% and 84.08%
  Population Hoechst High Intensity Objects (%): 0%
  Population Membrane Permeable-Phenotype (%): 0.28% and 7.58%
  Population Mitochondria Different-Phenotype (%): 0% and 6.82%
  Population Mitotic Cells (%): 54.29% and 62.5%
  Population Normal (%): 100%
  Population Pyknosed Nuclei (%): 8.73% and 10.19%
  Population Tubulin-Different-Phenotype (%): 0.28% and 0%
  Total Cell Count: 401 and 157
U2OS; [2]
  Population Apoptotic (%): 73.33% and 43.75%
  Population Fragmented Nuclei (%): 9.57% and 11.05%
  Population Healthy Nuclei (%): 83.25% and 79.65%
  Population Hoechst High Intensity Objects (%): 0%
  Population Membrane Permeable-Phenotype (%): 8.33% and 15.33%
  Population Mitotic Cells (%): 26.67% and 56.25%
  Population Normal (%): 100%
  Population Pyknosed Nuclei (%): 7.18% and 9.3%
  Population Tubulin-Different-Phenotype (%): 4.02% and 3.65%
  Total Cell Count: 418 and 172
U2OS; [3]
  Population Apoptotic (%): 38.6% and 34.38%
  Population Fragmented Nuclei (%): 1.54% and 3.88%
  Population Healthy Nuclei (%): 87.45% and 80.58%
  Population Hoechst High Intensity Objects (%): 0%
  Population Membrane Permeable-Phenotype (%): 0.66% and 4.22%
  Population Mitochondria Different-Phenotype (%): 0% and 3.61%
  Population Mitotic Cells (%): 61.4% and 65.62%
  Population Normal (%): 100%
  Population Pyknosed Nuclei (%): 11% and 15.53%
  Population Tubulin-Different-Phenotype (%): 1.1% and 0%
  Total Cell Count: 518 and 206
U2OS; [4]
  Population Apoptotic (%): 49.3% and 65.52%
  Population Fragmented Nuclei (%): 11.73% and 11.05%
  Population Healthy Nuclei (%): 74.16% and 73.68%
  Population Hoechst High Intensity Objects (%): 0%
  Population Mitotic Cells (%): 50.7% and 34.48%
  Population Normal (%): 100%
  Population Pyknosed Nuclei (%): 14.12% and 15.26%
  Population Tubulin-Different-Phenotype (%): 6.97% and 2.14%
  Total Cell Count: 503 and 190
U2OS; [5]
  Population Apoptotic (%): 39.13% and 30.56%
  Population Fragmented Nuclei (%): 2.98% and 4.32%
  Population Healthy Nuclei (%): 86.85% and 84.57%
  Population Hoechst High Intensity Objects (%): 0% and 0.31%
  Population Membrane Permeable-Phenotype (%): 2.04% and 2.92%
  Population Mitochondria Different-Phenotype (%): 0% and 2.55%
  Population Mitotic Cells (%): 60.87% and 69.44%
  Population Normal (%): 100% and 99.69%
  Population Pyknosed Nuclei (%): 10.17% and 11.11%
  Population Tubulin-Different-Phenotype (%): 1.65% and 1.82%
  Total Cell Count: 905 and 325
U2OS; [6]
  Population Apoptotic (%): 62.73% and 80.56%
  Population Fragmented Nuclei (%): 8.71% and 11.34%
  Population Healthy Nuclei (%): 63.24% and 58.4%
  Population Hoechst High Intensity Objects (%): 0%
  Population Membrane Permeable-Phenotype (%): 2.48% and 6.47%
  Population Mitotic Cells (%): 37.27% and 19.44%
  Population Normal (%): 100%
  Population Pyknosed Nuclei (%): 28.05% and 30.25%
  Population Tubulin-Different-Phenotype (%): 16.25% and 8.63%
  Total Cell Count: 574 and 238
